Screening data deposited in PubChem BioAssay by several laboratories.
Most compounds without a hit are left out; they make up all but 4% or so of the library.
GPR7 antagonist: blocks human GPR7 receptor signaling; P48145; AID 1861; 290,000 compounds, 1.1% hits; GPR7-expressing cells, fluorescence antagonist assay; inhibition, % at 4.4 µM; in the data active means inhibition above about 16%, passing the limit was not always enough;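 further: cells stimulated with the agonist NPW; 0% = agonist with vehicle and 100% = vehicle without agonist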
Target sequence (P48145 whole entry, looked up): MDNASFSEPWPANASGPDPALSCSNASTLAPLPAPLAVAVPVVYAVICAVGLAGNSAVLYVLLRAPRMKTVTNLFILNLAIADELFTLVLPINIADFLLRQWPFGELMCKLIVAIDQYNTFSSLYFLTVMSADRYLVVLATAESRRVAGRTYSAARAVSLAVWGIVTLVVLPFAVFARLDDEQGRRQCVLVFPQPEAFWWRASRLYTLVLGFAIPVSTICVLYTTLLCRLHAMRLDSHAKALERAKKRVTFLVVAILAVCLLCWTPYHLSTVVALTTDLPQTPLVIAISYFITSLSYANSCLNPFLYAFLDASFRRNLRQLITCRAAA
TAAR1 agonist: agonists of human TAAR1; Q96RJ0; CHO RD-HGA16 TAAR1, Fluo-8 calcium fluorescence; vehicle wells 0%, saturating PEA agonist 100%; activation, % at 3 µM; 360,000 compounds, 0.99% hits;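 active means activation above the mean activation of all test compounds in the run plus 3 SD, cut at about 38% in these data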
Target sequence (Q96RJ0 whole entry, looked up): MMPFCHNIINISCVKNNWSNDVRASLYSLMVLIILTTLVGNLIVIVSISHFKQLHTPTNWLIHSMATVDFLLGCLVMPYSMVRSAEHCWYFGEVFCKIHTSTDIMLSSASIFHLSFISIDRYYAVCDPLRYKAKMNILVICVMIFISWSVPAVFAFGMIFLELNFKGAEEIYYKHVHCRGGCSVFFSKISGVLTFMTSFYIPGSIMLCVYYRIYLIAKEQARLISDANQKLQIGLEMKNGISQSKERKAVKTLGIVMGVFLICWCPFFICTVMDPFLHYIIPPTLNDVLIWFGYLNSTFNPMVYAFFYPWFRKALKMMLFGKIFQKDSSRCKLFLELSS
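System: CHO RD-HGA16 cells carrying human TAAR1 plus Gα16; Incubation: 17-24 h seeding, 75 min 37 °C dye, 30 min RT; Measured by: Fluo-8 fluorescence, 5 s baseline then 140 s kinetic read; Control set: DMSO and PEA EC100; Replication: single well for each compound.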
DAGLB inhibitor: diacylglycerol lipase beta (human) inhibition | HEK293T DAGLB membrane lysate, EnzChek fluorogenic substrate | AID 504411 | inhibition, % at 5.17 µM | Q8NCG7 | 340,000 compounds, 0.059% hits; in the data active means inhibition above about 34%;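 further: 0% = enzyme with vehicle and 100% = wells lacking enzyme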
MPTP inh: permeability transition pore inhibition; isolated mouse mitochondria, Ca2+ swelling absorbance, 30 min; inhibition, % at 10 µM; 360,000 compounds, 1.4% hits; AID 602449;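 active means inhibition of 50% or more, scaled per plate between neutral and stimulator controls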;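 further: 0% = DMSO wells given calcium and 100% = 1 mM EGTA wells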
TAAR1 antag: human TAAR1 antagonism. Q96RJ0. CHO RD-HGA16 TAAR1, Fluo-8 calcium fluorescence, antagonist. inhibition, % at 3 µM. 360,000 compounds, 1.5% hits. AID 624466;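 active means inhibition above a per-plate cutoff, the mean inhibition of test compounds on that plate plus 3 SD, cut at about 49% in these data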;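 further: 0% = DMSO plus EC80 beta-PEA response and 100% = DMSO alone without agonist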
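Test system: hTAAR1-expressing CHO RD-HGA16 cells, Gα16-coupled; Probe or stimulus: EC80 β-phenethylamine stimulus; Compound dosing: single nominal final test compound concentration of 3 µM; Timing: 140 s kinetic read after compound, 140 s after agonist; Signal: Fluo-8 calcium-sensitive fluorescence; Measure: % inhibition of agonist calcium response; Controls: DMSO and EC80 PEA controls.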
Rh123 counter: membrane potential counter-screen of mitochondrial pore inhibitors; isolated mitochondria, Rhodamine 123 fluorescence; 5,000 compounds, 78% hits; inhibition, % at 10 µM; shares compounds with MPTP inh; in the data active means inhibition above about 22%;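 further: 0% = DMSO vehicle and 100% = positive control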
MPTP swell DR: dose response confirmation of mitochondrial permeability transition pore inhibitors | isolated mitochondria swelling, absorbance | 780 compounds, 58% hits | IC50, µM | AID 651561 | shares compounds with MPTP inh; in the data active means IC50 below about 20 µM
MPTP counter DR: MPTP inhibitor counter-screen activity, dose response. AID 651564. IC50, µM. 780 compounds, 49% hits. shares compounds with MPTP inh. isolated mitochondria counterscreen, fluorescence read-out; in the data active means IC50 below about 80 µM
* hit, by the source's call; i = inactive; . = no result shown.

SMILES | GPR7 antagonist | TAAR1 agonist | DAGLB inhibitor | MPTP inh | TAAR1 antag | Rh123 counter | others
Nc1nc2c(ncn2[C@@H]2O[C@H](C(=O)NCCCN3CCCC3=O)[C@@H](O)[C@H]2O)c(=O)[nH]1 | . | 2 | . | . | -18 | .
COc1cc(CNCc2c[nH]c3ccccc23)cc(OC)c1 | 15 | 9 | 1 | 60* | 0 | 1 | MPTP swell DR=6.3*;MPTP counter DR=53*
Fc1ccc(COc2ccc(Br)cc2CNCc2ccncc2)cc1 | 10 | 29 | -4 | 2 | 29 | .
CCOC(=O)C1(Cc2ccccc2)C(=O)N(CCCN(C)C)c2ccccc21 (stereo unspecified) | . | 2 | . | 1 | -3 | .
O=C(O)CCCNC(=O)/C(=C\C=C\c1ccccc1)NC(=O)c1ccccc1Cl | -9 | 1 | 2 | 0 | -2 | .
CCCC(=O)NC(NC(=S)Nc1ccc(N=Nc2ccccc2)cc1)C(Cl)(Cl)Cl (stereo unspecified) | -10 | 13 | 23 | 103* | 16 | 62*
FC(F)(F)c1ccccc1NC(=S)Nc1cccc(Cl)c1 | -6 | 15 | 0 | 97* | 7 | 89*
O=C(Nc1ccc(Cl)cc1)N[C@@H]1c2c(ccc3ccccc23)OC[C@@H]1CO | -9 | 27 | 3 | 93* | 25 | 74*
CCOC(=O)Cc1nnc2c(Nc3ccccc3F)nc3nonc3n12 | -8 | 7 | 3 | 92* | -18 | 125*
Cc1cc(N2CCN(C(=O)OC(C)(C)C)C[C@@H]2C)ccc1N1CCS(=O)(=O)CC1 | . | 3 | . | . | -17 | .
COc1ccc(C(=O)NCC2CCN(C(=O)C(=O)c3cccs3)CC2)c(OC)c1 | . | 0 | . | . | -12 | .
CCCn1c(SCc2nc(-c3cccs3)no2)nnc1-c1ccncc1 | -9 | 1 | 3 | 2 | 7 | .
Cc1ccc(S(=O)(=O)N2CCCC(C(=O)NC3=NCCS3)C2)cc1 (stereo unspecified) | 8 | 3 | -1 | 70* | -3 | 8 | MPTP swell DR=>100;MPTP counter DR=>80
N#Cc1c(C(F)(F)F)cc(-c2ccc(Cl)cc2)[nH]c1=O | -12 | 12 | 14 | 93* | 10 | 82*
O=C(Nc1cccc(C(F)(F)F)c1)c1cccnc1NCCc1ccccc1 | -16 | 7 | -9 | 80* | 11 | 70*
CCCCOc1ncnc2c1[nH]c1ccc(F)cc12 | 11 | 9 | -5 | 95* | 29 | 84*
CC(C)c1ccc(S(=O)(=O)Nc2ccc(SC(F)F)cc2)cc1 | -8 | 11 | -6 | 72* | 6 | 83*
O=C(CNc1ccc(Br)cc1)Nc1ccc(S(=O)(=O)N2CCCCC2)cc1 | . | 23 | -6 | 6 | 15 | .
O=C1CSC(=S)N1/N=C/c1cc(Br)c(O)c(Br)c1 | 31 | . | -25 | 83* | . | 66*
OC(c1ccccc1)c1nc(-c2cc3ccccc3o2)cs1 (stereo unspecified) | . | 8 | . | 0 | 0 | .
Cc1ccc(C)c(NCCCCCCCC(=O)O)c1 | . | 0 | . | 0 | 7 | .
CC(C)NCC(O)Cn1c2c(c3ccccc31)CCc1c-2cnn1-c1ccccc1 (stereo unspecified) | 14 | 20 | 4 | 87* | -8 | -17
CCOC(=O)c1c(NC(=O)CSc2nc3cccnc3n2C)sc(C(C)=O)c1C | -6 | . | 2 | 92* | . | 4 | MPTP swell DR=3.7*;MPTP counter DR=3.5*
O=C(N/N=C/c1cccc(C(F)(F)F)c1)c1ccccc1O | -3 | 3 | -5 | 65* | 0 | 55*
C=CCc1cccc(/C=N/NC(=O)C(=O)Nc2ccc(C)cc2)c1O | -7 | 6 | . | -1 | -3 | .
SMILES | GPR7 antagonist | TAAR1 agonist | DAGLB inhibitor | MPTP inh | TAAR1 antag | Rh123 counter | others
CC1=C(C(=O)N2CCOCC2)CC(CC(=O)NC2CC2)C(=O)N1Cc1ccc(F)cc1 (stereo unspecified) | . | 0 | . | 0 | 2 | .
CCC(C)NC(=O)c1cc(-c2ccccc2O)on1 (stereo unspecified) | -3 | 0 | -2 | 53* | 6 | 1 | MPTP swell DR=i;MPTP counter DR=>80
CCCCOc1ccc(CSCCNC(=S)Nc2ccccc2)cc1 | -7 | 6 | -8 | 97* | 29 | 95*
CC(=O)C1=C(C)N(CC(C)C)C(=S)NC1c1ccc(Br)cc1 (stereo unspecified) | . | -2 | . | . | -11 | .
COC(=O)C1=C(C)N(Cc2ccc(Cl)cc2)C(=S)NC1c1cccc(Br)c1 (stereo unspecified) | . | 0 | . | . | 18 | .
Cc1c(C(=O)Nc2nnc(C(F)(F)F)s2)oc2ccccc12 | . | 6 | -1 | 67* | 5 | 9 | MPTP swell DR=6.5*;MPTP counter DR=<2.5*
CN1CCCCC(NC(=O)CSc2ccccc2)C1=O (stereo unspecified) | . | -1 | . | . | 16 | .
Cc1sc2ncnc(NCC(O)c3ccccc3)c2c1C (stereo unspecified) | 2 | 5 | -1 | 69* | 10 | 58*
Cc1c(NC(=O)c2cc3c(s2)-c2ccccc2OC3)cccc1[N+](=O)[O-] | -6 | 10 | -2 | 64* | 26 | 77*
O=C(N/N=C/c1cc(Cl)ccc1O)c1ccc(Br)cc1 | -7 | 3 | 2 | 92* | 15 | 64*
CCOC(=O)c1ccc(NC(=S)NCc2ccccc2)cc1 | -3 | 6 | -8 | 89* | 17 | 87*
O=C(Nc1cccc([N+](=O)[O-])c1)NC1CCCCCCC1 | -9 | 1 | -7 | 80* | 18 | 95*
O=C(Nc1cccc(Cl)c1)N(CCCN1CCOCC1)Cc1ccccc1F | 18 | 16 | -3 | 95* | 11 | 95*
COC(=O)[C@]12CCCCC=C1N(Cc1ccccc1)C(=O)[C@H](CC(=O)NCCC(C)C)C2 | . | 8 | . | 0 | 33 | .
O=C(Nc1cccc(O)c1)c1ccc(C(F)(F)F)cc1 | 3 | 3 | -1 | 1 | 23 | .
CC(=O)NC(c1ccc(F)c(F)c1)c1nc(-c2cccc(C(C)C)c2)cs1 (stereo unspecified) | . | 9 | . | 1 | 5 | .
NCC12CC3CC(C1)CC(c1ccc(Cl)cc1)(C3)C2 | 20 | 27 | -1 | 75* | -24 | -13 | MPTP swell DR=3.7*;MPTP counter DR=42*
O=C(Nc1cccc(Cl)c1)OCCN1CCN(Cc2ccccc2)CCC1=O | 3 | 16 | -2 | 93* | 15 | 89*
COc1ccc2oc(C(=O)N(C)CCOc3ccc(Cl)cc3)c(C)c2c1 | -13 | -1 | -24 | 122* | -17 | 6 | MPTP swell DR=i;MPTP counter DR=52*
O=C(Nc1ccc(S(=O)(=O)N2CCCCC2)cc1)c1ccncc1 | 14 | 11 | -2 | 15 | 0 | .
O=C1NC(Cc2ccccc2)c2nc3cc(Cl)ccc3c(=O)n2-c2ncccc21 (stereo unspecified) | . | 3 | 2 | 1 | 5 | .
COCCN1Cc2cc(C(=O)OC)c3c(c2C1=O)c1ccccc1n3S(=O)(=O)c1ccc(C)cc1 | . | -1 | . | . | -28 | .
